Test results from ChEMBL document CHEMBL1255398, “In vitro activities of eight antifungal drugs against 55 clinical isolates of Fonsecaea spp” (2010).
Converted amounts (≈) assume the structure as drawn. Starred links: 1 amine or outer side, 2 acyl side, 3 side chain; linkers in the order of their positions; H or OH if unused. Positions of bridges follow the written chain, without caps; N, C: chain ends. Non-standard residues stand in square brackets, D forms with d. Residues, ends and D or L forms follow the SMILES beside them. *: point of attachment. pTerphenylCO(4''-OnC5H11) = CCCCCOc1ccc(-c2ccc(-c3ccc(C(=O)*)cc3)cc2)cc1; Orn(4R-OH,5R-OH) = O=C([C@H](C[C@@H](O)[C@@H](O)N[*:3])N[*:1])[*:2]; hTyr(3S-OH,4S-OH) = N[C@H](C(=O)O)[C@H](O)[C@@H](O)c1ccc(O)cc1; Pro(3S-OH,4S-Me) = C[C@H]1CN[C@H](C(=O)O)[C@H]1O; Hyp = O=C(O)[C@@H]1C[C@@H](O)CN1

Key:
Format in all cases: functional
[1] = system: Fonsecaea monophora; experiment: Antimicrobial activity against Fonsecaea monophora isolates after 72 hrs by CLSI M38-A2 protocol method
In short: (§1)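 Broth microdilution per CLSI M38-A2. Isolates grown on potato dextrose agar at 35°C for up to 7 days. Inocula were scraped into saline with 0.05% Tween 40, settled 3 to 5 min, and adjusted at 530 nm to 68 to 71% transmission (1.5 × 104 to 4 × 10^4 CFU/ml). Incubated 72 h at 35°C and read visually against drug-free control: MIC at 100% or ≥50% inhibition depending on drug, MEC microscopically by compact hyphae.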

[2] = system: Fonsecaea; experiment: Antimicrobial activity against Fonsecaea isolates after 72 hrs by CLSI M38-A2 protocol method; in short: as §1
[3] = system: Fonsecaea; experiment: Antimicrobial activity against Fonsecaea nubica isolates after 72 hrs by CLSI M38-A2 protocol method; in short: as §1
[4] = system: Fonsecaea pedrosoi; experiment: Antimicrobial activity against Fonsecaea pedrosoi isolates after 72 hrs by CLSI M38-A2 protocol method; in short: as §1

SMILES	MIC50 [1] [µg/mL]	MIC90 [1] [µg/mL]	MIC50 [2] [µg/mL]	MIC90 [2] [µg/mL]	MIC [3] [µg/mL]	MIC50 [3] [µg/mL]	MIC90 [3] [µg/mL]	MIC50 [4] [µg/mL]	MIC90 [4] [µg/mL]
CC[C@@H]([C@H](C)O)n1ncn(-c2ccc(N3CCN(c4ccc(OC[C@@H]5CO[C@@](Cn6cncn6)(c6ccc(F)cc6F)C5)cc4)CC3)cc2)c1=O [POSACONAZOLE]	0.031 (≈ 0.0442 µM)	0.063 (≈ 0.0899 µM)	0.031 (≈ 0.0442 µM)	0.063 (≈ 0.0899 µM)	0.031 (≈ 0.0442 µM)	0.031 (≈ 0.0442 µM)	0.063 (≈ 0.0899 µM)	0.063 (≈ 0.0899 µM)	0.063 (≈ 0.0899 µM)
C[C@@H](c1ncncc1F)[C@](O)(Cn1cncn1)c1ccc(F)cc1F [VORICONAZOLE]	0.063 (≈ 0.18 µM)	0.125 (≈ 0.358 µM)	0.25 (≈ 0.716 µM)	0.5 (≈ 1.43 µM)	0.25 (≈ 0.716 µM)	0.25 (≈ 0.716 µM)	0.5 (≈ 1.43 µM)	0.5 (≈ 1.43 µM)	0.5 (≈ 1.43 µM)
CCCCCOc1ccc(-c2ccc(-c3ccc(C(=O)N[C@H]4C[C@@H](O)[C@@H](O)NC(=O)[C@@H]5[C@@H](O)[C@@H](C)CN5C(=O)[C@H]([C@@H](C)O)NC(=O)[C@H]([C@H](O)[C@@H](O)c5ccc(O)cc5)NC(=O)[C@@H]5C[C@@H](O)CN5C(=O)[C@H]([C@@H](C)O)NC4=O)cc3)cc2)cc1 [ANIDULAFUNGIN] ({pTerphenylCO(4''-OnC5H11)}-[Orn(4R-OH,5R-OH)]T[Hyp][hTyr(3S-OH,4S-OH)]T[Pro(3S-OH,4S-Me)]; lactam 1-C)	4 (≈ 3.51 µM)	8 (≈ 7.02 µM)	–	–	2 (≈ 1.75 µM)	2 (≈ 1.75 µM)	8 (≈ 7.02 µM)	8 (≈ 7.02 µM)	8 (≈ 7.02 µM)
C[C@@H](c1nc(-c2ccc(C#N)cc2)cs1)[C@](O)(Cn1cncn1)c1cc(F)ccc1F [ISAVUCONAZOLE]	0.125 (≈ 0.286 µM)	0.25 (≈ 0.571 µM)	0.25 (≈ 0.571 µM)	0.25 (≈ 0.571 µM)	–	0.125 (≈ 0.286 µM)	0.5 (≈ 1.14 µM)	0.25 (≈ 0.571 µM)	0.25 (≈ 0.571 µM)
OC(Cn1cncn1)(Cn1cncn1)c1ccc(F)cc1F [FLUCONAZOLE]	16 (≈ 52.2 µM)	32 (≈ 104 µM)	16 (≈ 52.2 µM)	32 (≈ 104 µM)	16 (≈ 52.2 µM)	16 (≈ 52.2 µM)	32 (≈ 104 µM)	32 (≈ 104 µM)	32 (≈ 104 µM)
C[C@@H]1[C@H](O)[C@@H](C)/C=C/C=C/C=C/C=C/C=C/C=C/C=C/[C@H](O[C@@H]2O[C@H](C)[C@@H](O)[C@H](N)[C@@H]2O)C[C@@H]2O[C@](O)(C[C@@H](O)C[C@@H](O)[C@H](O)CC[C@@H](O)C[C@@H](O)CC(=O)O[C@H]1C)C[C@H](O)[C@H]2C(=O)O [AMPHOTERICIN B]	1 (≈ 1.08 µM)	2 (≈ 2.16 µM)	1 (≈ 1.08 µM)	2 (≈ 2.16 µM)	–	1 (≈ 1.08 µM)	2 (≈ 2.16 µM)	1 (≈ 1.08 µM)	2 (≈ 2.16 µM)
CCC(C)n1ncn(-c2ccc(N3CCN(c4ccc(OCC5COC(Cn6cncn6)(c6ccc(Cl)cc6Cl)O5)cc4)CC3)cc2)c1=O (configuration not stated) [ITRACONAZOLE]	0.063 (≈ 0.0893 µM)	0.125 (≈ 0.177 µM)	0.063 (≈ 0.0893 µM)	0.125 (≈ 0.177 µM)	–	0.125 (≈ 0.177 µM)	0.25 (≈ 0.354 µM)	0.063 (≈ 0.0893 µM)	0.125 (≈ 0.177 µM)
CC[C@H](C)C[C@H](C)CCCCCCCCC(=O)N[C@H]1C[C@@H](O)[C@@H](NCCN)NC(=O)[C@@H]2[C@@H](O)CCN2C(=O)[C@H]([C@H](O)CCN)NC(=O)[C@H]([C@H](O)[C@@H](O)c2ccc(O)cc2)NC(=O)[C@@H]2C[C@@H](O)CN2C(=O)[C@H]([C@@H](C)O)NC1=O [CASPOFUNGIN]	2 (≈ 1.83 µM)	2 (≈ 1.83 µM)	2 (≈ 1.83 µM)	2 (≈ 1.83 µM)	2 (≈ 1.83 µM)	2 (≈ 1.83 µM)	4 (≈ 3.66 µM)	4 (≈ 3.66 µM)	4 (≈ 3.66 µM)
